In ChEMBL document CHEMBL3526088, “The intestine as an important contributor to prasugrel active metabolite formation in vivo” (Drug Metab Dispos, 2011):

Tests used:
[1] = Drug metabolism in human intestinal microsomes assessed as R-138727 formation measured per protein at 1.6 to 200 uM after 15 mins incubation; assay type: ADME, Intestine, Microsome; conditions: 0.25 h
In short: (§1)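 Preincubated 5 min at 37°C, then R-95913 added (1.6–200 μM final) and incubated 15 min at 37°C, in triplicate. Stopped with methoxyphenacyl bromide and internal standard in acetonitrile, solid-phase extracted, and analysed by HPLC. Michaelis-Menten fit, CLint = Vmax/Km.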

Liver microsome [2] = assay: Drug metabolism in dog liver microsomes assessed as R-138727 formation at 1.6 to 200 uM after 15 mins incubation; assay type: ADME, Canis lupus familiaris; conditions: 0.25 h; in short: as §1
[3] = Intrinsic clearance in human intestinal microsomes assessed as R-138727 formation measured per protein at 1.6 to 200 uM after 15 mins incubation; assay type: ADME, Intestine, Microsome; conditions: 0.25 h
In short: (§2)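 Microsomes (1 mg protein/ml; dog intestinal, dog liver or human intestinal) in 43 mM potassium phosphate pH 7.4 with an NADPH-generating system and 5 mM glutathione, in triplicate. After 5 min preincubation at 37°C, R-95913 (1.6–200 µM final) was added for 15 min at 37°C. Product was derivatised with methoxyphenacyl bromide, extracted by SPE and measured by HPLC. Michaelis–Menten fit; CLint = Vmax/Km.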

[4] = Drug metabolism in dog intestinal microsomes assessed as R-138727 formation measured per protein at 1.6 to 200 uM after 15 mins incubation; assay type: ADME, Canis lupus familiaris, Intestine, Microsome; conditions: 0.25 h; in short: as §1
[5] = Intrinsic clearance in dog intestinal microsomes assessed as R-138727 formation measured per protein at 1.6 to 200 uM after 15 mins incubation; assay type: ADME, Canis lupus familiaris, Intestine, Microsome; conditions: 0.25 h; in short: as §2
[6] = Drug metabolism in human intestinal microsomes assessed as R-138727 formation at 1.6 to 200 uM after 15 mins incubation; assay type: ADME, Intestine, Microsome; conditions: 0.25 h; in short: as §1
Liver microsome [7] = assay: Drug metabolism in dog liver microsomes assessed as R-138727 formation measured per protein at 1.6 to 200 uM after 15 mins incubation; assay type: ADME, Canis lupus familiaris; conditions: 0.25 h; in short: as §1
[8] = Drug metabolism in dog intestinal microsomes assessed as R-138727 formation at 1.6 to 200 uM after 15 mins incubation; assay type: ADME, Canis lupus familiaris, Intestine, Microsome; conditions: 0.25 h; in short: as §1
Liver microsome [9] = assay: Intrinsic clearance in dog liver microsomes assessed as R-138727 formation measured per protein at 1.6 to 200 uM after 15 mins incubation; assay type: ADME, Canis lupus familiaris; conditions: 0.25 h; in short: as §2
Liver microsome [10] = assay: Drug metabolism in human liver microsomes assessed as R-138727 formation at 1.6 to 200 uM after 15 mins incubation; assay type: ADME; conditions: 0.25 h
Liver microsome [11] = assay: Drug metabolism in human liver microsomes assessed as R-138727 formation at 1.6 to 200 uM measured per protein after 15 mins incubation; assay type: ADME; conditions: 0.25 h
Liver microsome [12] = assay: Intrinsic clearance in human liver microsomes assessed as R-138727 formation at 1.6 to 200 uM measured per protein after 15 mins incubation; assay type: ADME; conditions: 0.25 h
Canis familiaris [13] = assay: Drug metabolism in beagle dog assessed as R-95913 formation in liver at 1 mg/kg, intraduodenal; assay type: ADME, organism-based, Canis lupus familiaris; set-up: dose 1 mg/kg, route intraduodenal; conditions: in vivo, other
In short: (§3)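 Male beagle dogs (n = 6, 9–12 kg) with portal- and hepatic-vein cannulas, fasted about 19 h, got 1 mg/kg intraduodenally in 5% N,N-dimethylacetamide–95% PEG 400. Portal, hepatic and jugular blood was drawn into heparin at 1–120 min. Plasma was precipitated with acetonitrile (phenacetin internal standard) and analysed by LC-MS/MS in MRM mode. AUC0–2h was by trapezoidal noncompartmental analysis, mean ± S.D.; availability fractions were calculated from these AUCs.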

Canis familiaris [14] = assay: Drug metabolism in beagle dog assessed as product of fraction of intestinal absorption and fraction of compound hydrolysis to R-138727 formation in intestine at 1 mg/kg, intraduodenal; assay type: ADME, organism-based, Canis lupus familiaris; set-up: dose 1 mg/kg, route intraduodenal; conditions: in vivo, other; in short: as §3
Canis familiaris [15] = assay: Drug metabolism in beagle dog assessed as fraction of R-95913 hydrolysis to R-138727 formation at 1 mg/kg, intraduodenal; assay type: ADME, organism-based, Canis lupus familiaris; set-up: dose 1 mg/kg, route intraduodenal; conditions: in vivo, other; in short: as §3
Canis familiaris [16] = assay: Drug metabolism in beagle dog assessed as fraction of compound hydrolysis to R-138727 formation in intestine at 1 mg/kg, intraduodenal; assay type: ADME, organism-based, Canis lupus familiaris; set-up: dose 1 mg/kg, route intraduodenal; conditions: in vivo, other; in short: as §3
Canis familiaris [17] = assay: Drug metabolism in beagle dog assessed as R-138727 formation in liver at 1 mg/kg, intraduodenal; assay type: ADME, organism-based, Canis lupus familiaris; set-up: dose 1 mg/kg, route intraduodenal; conditions: in vivo, other; in short: as §3
Canis familiaris [18] = assay: Drug metabolism in beagle dog assessed as product of fraction of intestinal absorption and fraction of compound hydrolysis to R-95913 formation in intestine at 1 mg/kg, intraduodenal; assay type: ADME, organism-based, Canis lupus familiaris; set-up: dose 1 mg/kg, route intraduodenal; conditions: in vivo, other; in short: as §3
Canis familiaris [19] = assay: Drug metabolism in beagle dog assessed as fraction of compound hydrolysis to R-95913 formation in intestine at 1 mg/kg, intraduodenal; assay type: ADME, organism-based, Canis lupus familiaris; set-up: dose 1 mg/kg, route intraduodenal; conditions: in vivo, other; in short: as §3

Row | Vmax [1] | Km (Liver microsome [2]) | CL [3] | Vmax [4] | CL [5] | Km [6] | Vmax (Liver microsome [7]) | Km [8] | CLint (Liver microsome [9]) | Km (Liver microsome [10]) | Vmax (Liver microsome [11]) | CLH (Liver microsome [12]) | Fm (Canis familiaris [13]) | Fm (Canis familiaris [14]) | Fm (Canis familiaris [15]) | Fm (Canis familiaris [16]) | Fm (Canis familiaris [17]) | Fm (Canis familiaris [18]) | Fm (Canis familiaris [19]) | Structure (SMILES)
1 | 89.2 pmol/min/mg | 18.5 µM | 1.1 µL/min/mg | 49.8 pmol/min/mg | 1.2 µL/min/mg | 80.4 µM | 379.9 pmol/min/mg | 42.7 µM | 20.6 µL/min/mg | 26 µM | 247 pmol/min/mg | 9.6 µL/min/mg |  |  |  |  |  |  |  | O=C1C=C2CN(C(C(=O)C3CC3)c3ccccc3F)CCC2S1 (centres undefined)
2 |  |  |  |  |  |  |  |  |  |  |  |  | 0.08 | 0.13 | 0.23 | 0.13 | 0.75 | 0.8 | 0.83 | CC(=O)Oc1cc2c(s1)CCN(C(C(=O)C1CC1)c1ccccc1F)C2 (centres undefined) [PRASUGREL]
